The test system of one series is Cortical neurone. As to the kind of experiment: Neuroprotective effect against NMDA-induced toxicity in Sprague-Dawley rat cultured cortical neurons assessed as LDH release pretreated 15 mins before NMDA treatment assessed after 16 to 24 hrs by spectrophotometry. It is filed as functional. In short, it runs like this:
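Rat cortical cultures (E16–E19) used at 9–12 days. Cells pretreated 15 min in ACSF at pH 7.6, then exposed 10 min at room temperature to 100 μM NMDA plus 10 μM glycine with compound present. Washed with D-APV/CNQX. LDH release measured 16–24 h later as a fraction of total. Scaled between the D-APV minimum and the NMDA maximum; cultures with <10% death discarded.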

A further series concerns Plasma. The series can be described thus: Half life in rat plasma at 30 mg/kg, ip by LC-MS/MS analysis. It counts as ADME, organism-based. More on the design: dose 30 mg/kg, route intraperitoneal. To be noted: in vivo. Put shortly:
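Fasted rats (n = 3 per dose) given 30 mg/kg ip in 2% dimethyl acetamide/98% 5% hydroxypropyl cyclodextrin. Plasma sampled at several time points up to 240 min and extracted with 5 volumes of cold acetonitrile. Parent compound measured by LC-MS/MS (MRM) against a standard curve to give plasma t1/2.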

The subject of another series is Mus musculus. The series can be described thus: Plasma concentration in C57BL/6 mouse at 30 mg/kg, ip. Details: dose 30 mg/kg, route intraperitoneal. It is filed as ADME, organism-based. To be noted: in vivo.
Series [1] has as its target Glutamate NMDA receptor; Grin1/Grin2c (Rattus norvegicus) (UniProt P35439+Q00961). The series can be described thus: Inhibition of rat recombinant NR1/NR2C receptor expressed in Xenopus oocytes assessed as inhibition of glutamate and glycine-induced evoked current at 3uM by two electrode voltage clamp method. Particulars: Oocyte. It is filed as cell-based.
Series [2] deals with Glutamate receptor 3 (Rattus norvegicus) (UniProt P19492). The series can be described thus: Inhibition of rat recombinant GluR3 expressed in Xenopus oocytes assessed as inhibition of kainate-induced evoked current at 3 uM by two electrode voltage clamp method. It is filed as cell-based. To be noted: Oocyte. Put shortly:
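Xenopus oocytes injected with 5–10 ng rat receptor cRNA and kept in Barth's solution at 18 °C. Two-electrode voltage clamp at −40 mV and 23 °C, 2–7 days after injection, in 90 NaCl/1 KCl/10 HEPES/0.5 BaCl2 mM at pH 7.3 or 7.6. Agonists: 50 μM kainate for GluR3, GluR4 and GluR2/3; 3 nM domoate for GluR6; 100 μM AMPA for GluR6/KA1. Current expressed as % of control; paired t test.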

The source made the active and inactive calls. No cut-off for these calls is given here.

Chain of Glutamate receptor 3 (Rattus norvegicus) (P19492 whole entry): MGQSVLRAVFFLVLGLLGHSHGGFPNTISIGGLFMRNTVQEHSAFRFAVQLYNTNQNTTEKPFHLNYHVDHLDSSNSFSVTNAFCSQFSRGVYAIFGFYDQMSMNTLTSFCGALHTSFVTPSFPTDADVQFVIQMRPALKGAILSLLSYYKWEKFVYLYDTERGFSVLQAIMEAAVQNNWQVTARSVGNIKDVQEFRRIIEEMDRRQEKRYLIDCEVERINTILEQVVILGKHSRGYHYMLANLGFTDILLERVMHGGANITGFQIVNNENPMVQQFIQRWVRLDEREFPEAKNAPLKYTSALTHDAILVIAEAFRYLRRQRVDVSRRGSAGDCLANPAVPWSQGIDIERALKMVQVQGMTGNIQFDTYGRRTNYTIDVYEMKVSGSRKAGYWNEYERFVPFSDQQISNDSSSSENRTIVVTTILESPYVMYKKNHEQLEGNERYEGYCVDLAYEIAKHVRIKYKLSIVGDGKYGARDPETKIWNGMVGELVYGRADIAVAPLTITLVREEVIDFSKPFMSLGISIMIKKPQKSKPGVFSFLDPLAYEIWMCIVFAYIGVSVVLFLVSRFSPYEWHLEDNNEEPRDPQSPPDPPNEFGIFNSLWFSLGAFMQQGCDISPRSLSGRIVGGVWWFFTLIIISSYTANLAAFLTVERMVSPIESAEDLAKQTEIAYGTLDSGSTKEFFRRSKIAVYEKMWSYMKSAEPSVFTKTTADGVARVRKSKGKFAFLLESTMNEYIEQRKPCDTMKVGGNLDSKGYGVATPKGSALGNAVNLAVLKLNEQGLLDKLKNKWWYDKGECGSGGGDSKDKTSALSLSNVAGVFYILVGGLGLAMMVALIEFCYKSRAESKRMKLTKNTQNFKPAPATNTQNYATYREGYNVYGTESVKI

Consider `CS(=O)(=O)Nc1ccc(OC[C@@H](O)CNCCc2ccc(Cl)c(Cl)c2)cc1`, for which the Activity entry in the series on Cortical neurone was “Dose-dependent effect”. In addition, in the series with Plasma, the t1/2 stood at 1.1 h. The concentration in the series with Mus musculus worked out at 1000 nM. Moreover, the outcome in series [1] and in series [2] was inactive.

The record behind these values is ChEMBL document CHEMBL1140127, “Enantiomeric propanolamines as selective N-methyl-D-aspartate 2B receptor antagonists” (J Med Chem, 2008).
